From ChEMBL document CHEMBL1147783, “Synthesis and biological activity of novel 4-phenyl-1,8-naphthyridin-2(1H)-on-3-yl ureas: potent acyl-CoA:cholesterol acyltransferase inhibitor with improved aqueous solubility” (Bioorg Med Chem Lett, 2006)

Assays:
[1] = Solubility in phosphate buffer at pH 7.4; assay type: physicochemical
Outline: (§1)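 Solubility was measured at rt in phosphate buffer (5.53% aq citric acid/1.75% aq Na₂HPO₄) adjusted to pH 2.5, 5.5 or 7.4. Dissolved compound was quantified by HPLC.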

[2] = Solubility in phosphate buffer at pH 5.5; assay type: physicochemical; outline: as §1
[3] = Solubility in phosphate buffer at pH 2.5; assay type: physicochemical; outline: as §1
[4] = target: T1, Sterol O-acyltransferase 1 (Rattus norvegicus, UniProt O70536); assay: Inhibitory activity against ACAT in rat macrophages
T1 sequence (O70536 whole entry): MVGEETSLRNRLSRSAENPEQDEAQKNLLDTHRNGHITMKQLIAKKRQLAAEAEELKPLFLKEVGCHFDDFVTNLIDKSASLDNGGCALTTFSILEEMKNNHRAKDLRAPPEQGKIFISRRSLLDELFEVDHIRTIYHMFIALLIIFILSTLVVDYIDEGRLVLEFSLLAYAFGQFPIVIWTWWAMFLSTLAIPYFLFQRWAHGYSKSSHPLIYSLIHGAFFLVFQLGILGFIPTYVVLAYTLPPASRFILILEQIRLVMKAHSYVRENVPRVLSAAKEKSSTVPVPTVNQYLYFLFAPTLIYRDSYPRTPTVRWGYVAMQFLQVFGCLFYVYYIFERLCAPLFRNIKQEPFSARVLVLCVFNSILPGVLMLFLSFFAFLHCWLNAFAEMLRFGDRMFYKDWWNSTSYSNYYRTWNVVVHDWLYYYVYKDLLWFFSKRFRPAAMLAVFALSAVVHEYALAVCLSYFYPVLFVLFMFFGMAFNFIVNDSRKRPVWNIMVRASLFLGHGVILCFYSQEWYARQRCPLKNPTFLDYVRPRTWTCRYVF

[5] = Cmax in rabbit administered with 1.0 mg/kg/day for 21 days; assay type: ADME, organism-based, Oryctolagus cuniculus; design: dose 1 mg/kg/day; details: in vivo
Outline: (§2)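 Rabbits were dosed orally at 1.0 mg/kg/day for 21 days. Blood drug levels gave Cmax and AUC over 0–24 h. Serum total cholesterol was measured under the same regimen and expressed relative to control animals.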

[6] = system: Oryctolagus cuniculus; assay: Decrease in serum total cholesterol in rabbit administered with 1.0 mg/kg/day for 21 days compared to control; assay type: ADME, organism-based; design: scale not given: the % may be the effect or the level left; details: in vivo, 504 h; outline: as §2
[7] = Cmax in mice administered with 30 mg/kg po; assay type: ADME, organism-based; design: dose 30 mg/kg, route oral; details: mouse, in vivo
[8] = AUC in rabbit administered with 1.0 mg/kg/day for 21 days; assay type: ADME, organism-based, Oryctolagus cuniculus; details: plasma; outline: as §2

| SMILES | solubility [1] [µg/mL] | solubility [2] [µg/mL] | solubility [3] [µg/mL] | IC50 [4] [nM] | Cmax [5] [ng/mL] | Activity [6] [%] | Cmax [7] [ng/mL] | AUC at 504 h [8] [ng·h/mL] |
| --- | --- | --- | --- | --- | --- | --- | --- | --- |
| CCCCn1c(=O)c(NC(=O)Nc2c(C(C)C)cc(N)cc2C(C)C)c(-c2cccc(OCCO)c2)c2cccnc21.Cl | 30 | 32 | > 1000 | > 1000 | – | – | – | – |
| CCCCn1c(=O)c(NC(=O)Nc2c(C(C)C)cc(CN(CC)CC)cc2C(C)C)c(-c2cccc(OC)c2)c2cccnc21.Cl | 62 | 1000 | > 1000 | 680 | – | – | – | – |
| CCCCn1c(=O)c(NC(=O)Nc2c(C(C)C)cc(CN)cc2C(C)C)c(-c2cccc(OC)c2)c2cccnc21.Cl | 36 | 23 | 220 | 382 | – | – | – | – |
| CCCCn1c(=O)c(NC(=O)Nc2c(C(C)C)cc(N)cc2C(C)C)c(-c2cccc(OC)c2)c2cccnc21.Cl | < 1 | 1 | 22 | 8.3 | – | – | – | – |
| CCCCn1c(=O)c(NC(=O)Nc2c(C(C)C)cc(N)cc2C(C)C)c(-c2cccc(OCCCN3CCCCC3)c2)c2cccnc21.Cl.Cl | 200 | 180 | > 1000 | 540 | – | – | – | – |
| CCCCn1c(=O)c(NC(=O)Nc2c(C(C)C)cc(N)cc2C(C)C)c(-c2cccc(OCCCN3CCCC3)c2)c2cccnc21.Cl.Cl | 130 | 200 | > 1000 | 427 | – | – | – | – |
| CCCCn1c(=O)c(NC(=O)Nc2c(C(C)C)cccc2C(C)C)c(-c2cccc(OC)c2)c2cccnc21 | < 1 | < 1 | < 1 | 11 | – | – | – | – |
| CCCCn1c(=O)c(NC(=O)Nc2c(C(C)C)cc(N)cc2C(C)C)c(-c2cccc(OCCCCO)c2)c2cccnc21.Cl | 5 | 7 | 680 | 61 | – | – | – | – |
| CCCCn1c(=O)c(NC(=O)Nc2c(C(C)C)ccnc2C(C)C)c(-c2cccc(OC)c2)c2cccnc21.Cl | 5 | 19 | > 1000 | 5.4 | – | – | – | – |
| CCCCn1c(=O)c(NC(=O)Nc2c(C(C)C)ccc(N)c2C(C)C)c(-c2cccc(OCCCO)c2)c2cccnc21.Cl | 17 | 19 | > 1000 | 43 | – | – | – | – |
| CCCCn1c(=O)c(NC(=O)Nc2c(C(C)C)cc(N)cc2C(C)C)c(-c2cccc(OCCCN(CC)CC)c2)c2cccnc21.Cl.Cl | 640 | 690 | > 1000 | 452 | – | – | – | – |
| CCCCn1c(=O)c(NC(=O)Nc2c(C(C)C)ccc(N)c2C(C)C)c(-c2cccc(OC)c2)c2cccnc21.Cl | 1 | 1 | 700 | 14 | – | – | – | – |
| CCCCn1c(=O)c(NC(=O)Nc2c(C(C)C)cc(N)cc2C(C)C)c(-c2cccc(OCCCO)c2)c2cccnc21.Cl | 10 | 14 | > 1000 | 21 | 16 | 53 | 21300 | 39.8 |
